Screening data deposited in PubChem BioAssay by several laboratories.
This is a sample that favours compounds with a hit; in the whole collection about 1.4% have one here.
ATG4B inh: ATG4B protease inhibitors, primary screen, biochemical, fluorescence, uHTS | ATG4B cleavage of LC3-PLA2, NBD-HPC fluorescence, 1 h | inhibition, % at 8.33 µM | 340,000 tested, 0.51% active; in the data active = inhibition above about 40%
UCH37 DUB inh: inhibitors of human UCH37 deubiquitinase, primary screen, biochemical, Ub-AMC cleavage, fluorescence | Ubiquitin carboxyl-terminal hydrolase isozyme L5 (Homo sapiens), Q9Y5K5 | purified proteasome/UCH37 | inhibition, % (concentration not given with the values) | 330,000 tested, 0.33% active | AID 588478, 2011;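 active = mean inhibition over replicate wells above about 20%, limit read from the data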;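 note: 0% = compound-free wells with enzyme and 100% = wells lacking proteasome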
Target sequence (Q9Y5K5 whole entry, looked up): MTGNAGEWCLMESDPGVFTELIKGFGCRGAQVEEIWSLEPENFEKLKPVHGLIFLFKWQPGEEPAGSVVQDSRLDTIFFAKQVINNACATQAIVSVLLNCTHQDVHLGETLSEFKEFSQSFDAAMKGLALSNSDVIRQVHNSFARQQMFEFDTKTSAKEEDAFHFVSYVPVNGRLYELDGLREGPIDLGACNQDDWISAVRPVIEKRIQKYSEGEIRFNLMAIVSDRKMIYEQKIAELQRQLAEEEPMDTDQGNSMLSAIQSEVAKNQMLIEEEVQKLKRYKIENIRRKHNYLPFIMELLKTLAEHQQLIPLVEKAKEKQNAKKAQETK
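assay system = human UCH37 enzyme supplied as purified proteasome complex | amount = proteasome at 0.15 nM in the dispensed enzyme solution | schedule = 30 min compound-proteasome preincubation then 25 min substrate reaction, room temperature | measured by = fluorescence, ex 355 nm, em 460 nm | benchmarks = no-proteasome wells (full inhibition) and compound-free wells (no inhibition)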
Tb MetRS inh: T. brucei MetRS inhibitors, primary screen, biochemical, luminescence. 360,000 tested, 0.4% active. AID 624268, 2012. inhibition, % at 11.9 µM. purified T. brucei MetRS, ATP depletion, Kinase-Glo luminescence. methionyl-tRNA synthetase (Trypanosoma brucei brucei);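 active = inhibition above a per-plate cutoff of the control wells' mean inhibition plus 3 SD, cut at about 5.5% in these data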;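 note: 0% = DMSO wells median and 100% = median of wells with control inhibitor compound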
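System: purified T. brucei MetRS enzyme / Detection: Kinase-Glo luciferase luminescence reporting remaining unconsumed ATP / Medium: HEPES buffer with MgCl2, KCl, DTT, spermine, BSA, pyrophosphatase / Replication: singlicate, one well per compound / Evaluation: percent inhibition relative to median high and low control wells / Schedule: 2 h aminoacylation at 25 °C after 15 min preincubation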
Rin1 Abl inh: inhibitors of Rin1-Abl protein binding, primary screen, biochemical, TR-FRET; Tyrosine-protein kinase ABL1 (Homo sapiens) + Ras and Rab interactor 1 (Homo sapiens), …; inhibition, % at 7.35 µM; 360,000 tested, 0.4% active; AID 588664, 2011; in the data active = inhibition above about 5%, passing the limit was not always enough
ATG4B conf: ATG4B protease inhibitors, retest, confirmation, biochemical, fluorescence, single concentration; shares compounds with ATG4B inh; ATG4B protease fluorescent substrate cleavage assay; inhibition, % at 8.33 µM; 320 tested, 92% active; AID 504757, 2011; in the data active = inhibition above about 39%
PLA2 ctr: PLA2 enzyme inhibition, counter-screen for ATG4B inhibitor project, biochemical, single concentration, uHTS hits | 1,600 tested, 66% active | inhibition, % at 8.33 µM | AID 588402, 2011 | purified PLA2, NBD-C6-HPC fluorescence, 45 min | shares compounds with ATG4B inh; in the data active = inhibition above about 50%
Target sequence (P04054 whole entry, looked up): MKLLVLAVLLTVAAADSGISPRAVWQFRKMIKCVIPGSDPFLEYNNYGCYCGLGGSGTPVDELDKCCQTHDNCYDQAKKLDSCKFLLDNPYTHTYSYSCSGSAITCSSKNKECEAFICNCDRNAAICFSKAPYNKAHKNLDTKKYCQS
* = called active by the depositor; . = no result shown.

SMILES	ATG4B inh	UCH37 DUB inh	Tb MetRS inh	Rin1 Abl inh	PLA2 ctr	others
CCCn1cnc2c(SCc3ccccc3F)nc(N)nc21	5.8	2.5	-0.3	0.8	.
S=C(NCc1ccccc1)NCc1cccc(CNC(=S)NCc2ccccc2)c1	68.0*	1.5	-0.2	-2.5	77.2*
O=C(CN1CCCCC1)Nc1ccccc1-c1ccccc1	46.0*	1.7	-1.1	-0.9	59.2*
O=C(CCN1C(=O)/C(=C/c2ccco2)SC1=S)Nc1ccc(O)cc1C(=O)O	42.6*	4.5	-0.1	0.7	0.2
Cc1cc(=O)oc2c(C)c(OCC(=O)N3CCN(c4ccccc4)CC3)ccc12	-13.5	-1.3	0.5	-4.1	.
C/C=C/c1ccc(Oc2nnnn2-c2ccc(C(N)=O)cc2)c(OC)c1	69.3*	3.4	-1.2	-2.4	80.5*
CC(=NNC(=O)c1cc(O)c(O)c(O)c1)c1ccc([N+](=O)[O-])cc1	.	10.2	.	.	.
CC(C)(C)c1cc(=O)[nH]c(SCc2ccccc2Cl)n1	50.4*	5.6	0.8	-0.7	51.5*
O=C(CSc1nccn1-c1ncc(C(F)(F)F)cc1Cl)c1ccc(Br)cc1	103.7*	0.1	-0.7	-0.9	9.9
COc1ccccc1-c1cnc(C(O)c2ccccc2)[nH]1 (stereo not given)	.	.	0.4	-1.2	.
CN(C(=O)c1ccc(NC(=O)Cc2ccc(NC(=O)C3CCN(C(=O)C4CCC4)CC3)cc2)cc1)C1CCCC1	-2.2	1.1	-0.3	5.2	.
C[C@@H]1CN([C@H](C)CO)C(=O)c2cc(NC(=O)Cc3ccccc3)ccc2O[C@H]1CN(C)Cc1ccc(Oc2ccccc2)cc1	55.6*	6.6	-0.4	-1.6	67.7*
COc1cccc(NC(=O)CN(C)C(=O)CNC(=O)c2ccc(Oc3ccccc3)cc2)c1	-5.9	5.1	0.2	0.9	.
COc1ccc(Cc2nnc(NC(=O)c3cccc([N+](=O)[O-])c3)s2)cc1	50.9*	2.1	-1.2	-1.7	4.5
Cc1nn(CCCC(=O)Nc2cc(Oc3ccccc3)cc([N+](=O)[O-])c2)c(C)c1[N+](=O)[O-]	53.2*	0.5	-0.9	-0.9	63.0*
O=C(CSc1nnc(CCc2ccccc2)n1-c1ccc(Cl)cc1)c1ccccc1	58.4*	-0.6	-0.7	-1.4	60.8*
Cc1cc(/C=N/n2c(COc3ccccc3)nc3ccccc3c2=O)c(O)c([N+](=O)[O-])c1	60.0*	.	-0.8	-2.3	35.3	ATG4B conf=52.7*
COc1cc(OC)cc(OCC(O)Cn2cnc(-c3ccccc3)c2)c1 (stereo not given)	-8.2	1.0	-0.4	1.8	.
Cc1oc(-c2ccccc2Cl)nc1CS(=O)CC(=O)NCc1ccccc1Cl (stereo not given)	45.6*	2.4	-0.7	0.5	46.8	ATG4B conf=59.9*
O=C(Nc1ccc2c(c1)OCCO2)c1cccnc1Oc1ccc(Cl)cc1	-2.3	2.5	0.4	-4.1	.
COc1ccc(NC(=S)NNc2ccc([N+](=O)[O-])cc2S(=O)(=O)Nc2ccc(C)cc2C)cc1	42.7*	5.2	-0.2	-6.7	57.2*
Cc1nn(Cc2c(F)c(F)c(F)c(F)c2F)c(C)c1NC(=O)c1ccc(COc2ccc(Cl)cc2Cl)o1	88.0*	4.8	0.9	2.2	84.6*
O=C(NC(Cc1c[nH]c2ccccc12)C(=O)Nc1ccc(F)c([N+](=O)[O-])c1)c1cccs1 (stereo not given)	71.2*	7.1	1.6	0.6	80.8*
COc1ccccc1N1CCN(Cc2ccc(OC)c(OC)c2OC)CC1	-6.4	-0.2	-1.1	-0.4	.
Cc1ccc2[nH]c3c(NCc4ccccc4)ncnc3c2c1	49.9*	-16.1	.	.	59.6*
SMILES	ATG4B inh	UCH37 DUB inh	Tb MetRS inh	Rin1 Abl inh	PLA2 ctr	others
NC(=O)CSc1nnc(CNc2cccc(Cl)c2)n1CCc1ccccc1	49.3*	0.9	-0.2	3.6	66.3*
Fc1ccc(CNC(=S)NCc2cccc(Cl)c2)cc1	79.4*	3.5	1.0	-0.3	85.6*
Cc1ccc2nc(NC(=O)[C@H](C)N3C(=O)C4CC=CCC4C3=O)sc2c1 (stereo not given in full)	-2.7	4.2	0.0	-1.0	.
Oc1ccc(/C=N/Nc2ccc(C(F)(F)F)cn2)c(O)c1	.	.	-0.6	5.2	.
O=C(N=C1N=C2C=CC=CN2Cc2ccccc21)c1ccc(S(=O)(=O)N2CCCC2)cc1	-3.8	2.9	0.2	2.2	.
Cc1c(C(=O)Nc2nccs2)sc2nc(-c3cccs3)cc(C(F)(F)F)c12	49.5*	-30.5	-1.8	3.9	7.8
CCCCC(=O)Nc1nnc(C)s1	-1.2	-2.1	-0.6	-0.5	.
Cc1ccc(Oc2cc(NC(=O)CCCn3nc([N+](=O)[O-])cc3C)cc([N+](=O)[O-])c2)cc1	67.4*	-3.5	-0.4	-3.0	64.6*
CC(=O)Nc1ccc(NC(=O)C(NC(=O)c2ccc(Cl)cc2)C(C)C)cc1 (stereo not given)	.	.	-0.1	-2.2	.
CN(C(=O)c1cccc(NC(=O)Cc2ccc(NC(=O)C3CCN(C(=O)c4ccccc4)CC3)cc2)c1)C1CCC1	-13.3	3.5	-0.2	0.9	.
Cn1cccc1C(=O)NC(=O)COC(=O)CC12CC3CC(CC(C3)C1)C2	62.1*	.	-0.7	-1.5	53.9*
O=C(N/N=C/C=C/c1ccccc1[N+](=O)[O-])c1cc(-c2ccccc2)n[nH]1	47.0*	.	1.0	-4.5	25.1
COc1ccc(C(=O)c2ncc(C(F)(F)F)cc2Cl)cc1	-1.6	3.5	0.8	1.7	.
Nc1nc(SCc2ccccc2[N+](=O)[O-])c2ncn(Cc3ccccc3)c2n1	50.2*	1.6	0.3	-4.3	57.8*
Cc1cccc(/C=N\NC(=O)c2csnn2)c1	9.3	.	-1.4	-3.5	.
O=C(Cn1[nH]c(=O)c2ccccc2c1=O)OCC(=O)N1CCCc2ccccc21	-8.5	3.6	-0.9	1.3	.
O=C(c1ccc(-c2cccc([N+](=O)[O-])c2)o1)N1CCN(c2ccc([N+](=O)[O-])cc2)CC1	-7.8	6.8	0.0	4.0	.
COCCN=c1scc(-c2cc(OC)c(OC)c(OC)c2)n1/N=C/c1c(C)[nH]c2ccccc12	42.6*	.	0.7	-3.8	70.6*
COc1ccc(-n2nc3c(N4CCC(C(=O)N5CCCCCC5)CC4)nnc(C)c3c2C)cc1	75.0*	.	-0.2	3.3	78.9*
O=c1c2cc3c(cc2[nH]c(=S)n1C1CCN(Cc2ccccc2)CC1)OCO3	58.9*	4.1	1.6	1.8	62.1*
O=[N+]([O-])c1ccc(Nc2c3ccccc3nc3ccccc23)cc1	58.3*	6.2	2.6	-5.3	59.7*
